Results from ChEMBL document CHEMBL1157184, “Hymenoic acid, a novel specific inhibitor of human DNA polymerase lambda from a fungus of Hymenochaetaceae sp” (Bioorg Med Chem, 2008).
Calls of active or inactive are those of the source.

What was measured:
[1] = molecular target: DNA polymerase beta (Rattus norvegicus) (UniProt P06766); experiment: Inhibition of rat DNA polymerase beta at 200 uM
Outline: (§1)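 Compound dissolved in DMSO and sonicated 30 s, then held with each polymerase (final 0.05 U) in 50 mM Tris-HCl pH 7.5, 1 mM DTT, 50% glycerol, 0.1 mM EDTA at 0 °C for 10 min. Reaction with poly(dA)/oligo(dT)12-18 and dTTP ran 60 min at 37 °C (Taq at 74 °C). Activity relative to no-compound control; means ± SEM, four independent experiments.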

Bos taurus = species on record: Bos taurus; experiment: Inhibition of bovine deoxyribonuclease 1 at 200 uM
Outline: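 Each enzyme (0.05 U) was incubated with 200 μM compound. Activity was expressed as a percentage of the activity without compound (100%). Means ± SEM of four independent experiments.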

Escherichia coli = experiment: Inhibition of Escherichia coli T4 DNA polymerase at 200 uM; outline: as §1
[2] = test system: T7 RNA polymerase (Bacteriophage T7); experiment: Inhibition of T7 RNA polymerase at 200 uM
[3] = molecular target: T1, DNA polymerase iota (Homo sapiens) (UniProt Q9UNA4); experiment: Inhibition of human DNA polymerase iota at 200 uM; outline: as §1
T1 sequence (whole entry): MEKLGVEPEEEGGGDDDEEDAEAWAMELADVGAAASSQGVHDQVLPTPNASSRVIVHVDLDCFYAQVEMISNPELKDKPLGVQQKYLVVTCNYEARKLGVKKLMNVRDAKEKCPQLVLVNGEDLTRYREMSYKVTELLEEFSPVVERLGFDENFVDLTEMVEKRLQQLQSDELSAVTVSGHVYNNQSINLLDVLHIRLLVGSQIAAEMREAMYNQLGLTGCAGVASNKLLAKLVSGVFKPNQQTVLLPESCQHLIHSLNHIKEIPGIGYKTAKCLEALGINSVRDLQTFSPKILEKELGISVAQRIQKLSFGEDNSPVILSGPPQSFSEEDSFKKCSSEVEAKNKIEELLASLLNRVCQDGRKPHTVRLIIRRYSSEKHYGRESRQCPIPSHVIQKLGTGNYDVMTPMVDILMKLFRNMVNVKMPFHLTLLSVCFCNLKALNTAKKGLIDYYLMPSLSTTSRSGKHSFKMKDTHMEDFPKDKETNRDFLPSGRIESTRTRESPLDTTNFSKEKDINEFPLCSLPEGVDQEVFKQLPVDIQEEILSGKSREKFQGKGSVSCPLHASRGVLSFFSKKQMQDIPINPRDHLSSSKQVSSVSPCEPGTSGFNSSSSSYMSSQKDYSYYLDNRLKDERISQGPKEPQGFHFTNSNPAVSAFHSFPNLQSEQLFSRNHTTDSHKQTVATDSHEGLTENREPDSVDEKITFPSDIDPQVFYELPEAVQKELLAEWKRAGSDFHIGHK

Homo sapiens = species on record: Homo sapiens; experiment: Inhibition of human DNA polymerase gamma at 200 uM; outline: as §1

Measured: Activity

C/C(=C\CC[C@H](C)C(=O)O)[C@H]1CC[C@H](C(=O)O)CC1
inactive: all assays above
